# Bioassay records from PubChem.
# Sampled rows, rich in hits. Any-hit rate of the full collection: about 5.9%.
# IDH1 R132H inh: inhibitors of IDH1 R132H reductase, primary screen, biochemical, plate reader, single point | diaphorase/resazurin fluorescence, 60 min | Isocitrate dehydrogenase [NADP] cytoplasmic (Homo sapiens), O75874 | inhibition, % at 10 µM | hit rate 0.18% among 70,000 | AID 624101, 2012; in the data active means inhibition above about 34%; inconclusive means no clear call, values can overlap the other calls; inactive means below about 11%;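 further: 0% = DMSO and 100% = no enzyme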
# Target sequence (O75874 whole entry R132H): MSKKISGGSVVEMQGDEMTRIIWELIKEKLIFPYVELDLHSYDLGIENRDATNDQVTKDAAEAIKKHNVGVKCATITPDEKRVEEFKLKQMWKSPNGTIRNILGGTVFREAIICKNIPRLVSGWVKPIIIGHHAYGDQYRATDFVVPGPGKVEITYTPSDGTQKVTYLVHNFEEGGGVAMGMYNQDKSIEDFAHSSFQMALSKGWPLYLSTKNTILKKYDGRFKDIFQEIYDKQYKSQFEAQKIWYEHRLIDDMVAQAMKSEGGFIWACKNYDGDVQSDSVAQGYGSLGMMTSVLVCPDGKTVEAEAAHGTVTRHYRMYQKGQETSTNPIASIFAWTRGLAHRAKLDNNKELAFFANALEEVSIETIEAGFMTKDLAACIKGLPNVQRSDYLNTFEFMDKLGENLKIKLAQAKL
# KDM4C inh: inhibitors of GASC-1 (KDM4C) histone demethylase, primary screen, biochemical, single concentration HTS; inhibition, % at 12.5 µM; AID 720574, 2013; GST-KDM4C 2-372, H3K9me3 peptide, LANCE TR-FRET; hit rate 0.15% among 96,000;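 active means mean replicate inhibition above about 25%, with at least 55% of replicates also reaching it, limit read from the data, passing the limit was not always enough; inconclusive means only one of those two conditions met; inactive means neither condition met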
#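 System: N-terminal GST-fused human GASC-1 (KDM4C) fragment, residues 2-372; amount: enzyme final amount 10 nM; incubation: reaction 30 min RT, detection step 1 h RT; medium: HEPES buffer, pH 7.5, plus ascorbate; technique: LANCE TR-FRET, Eu antibody, ULight-streptavidin, EDTA, ex 340 nm, em 618/671 nm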
# Pf Dd2 growth: P. falciparum Dd2 growth inhibitors, primary screen, SYBR Green fluorescence, single dose replicates | 72 h; active compounds read low | activity change, % at 10 µM | hit rate 2.3% among 94,000; in the data active means activity change below about -80%; inconclusive means no clear call, values can overlap the other calls
# T cruzi growth-1: T. cruzi intracellular proliferation inhibitors, primary screen, cell-based, beta-gal Tulahuen parasites, NIH3T3 host, luminescence | T. cruzi beta-gal in NIH3T3, GalScreen luminescence, 90 h | inhibition, % at 8.34 µM | hit rate 5.9% among 77,000;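 active means mean inhibition above about 93%, with at least 55% of replicates each passing it, limit read from the data, passing the limit was not always enough; inconclusive means only one of those two conditions holds; inactive means neither condition holds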
# T cruzi growth-2: T. cruzi intracellular proliferation inhibitors, confirmation, cell-based, NIH3T3 host, beta-gal parasite, luminescence, cherry-pick; hit rate 72% among 5,600; shares compounds with T cruzi growth-1; inhibition, % at 8.35 µM; T. cruzi beta-gal in NIH3T3, GalScreen luminescence, 90 h;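 active means mean replicate inhibition above about 95% and at least 55% of replicates individually reaching it, limit read from the data; inconclusive means only one of the two criteria is met; inactive means neither criterion is met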
# T cruzi growth-3: inhibitors of intracellular T. cruzi replication, confirmation, NIH3T3 host cells, beta-gal parasites, cherry-pick, set 2 | shares compounds with T cruzi growth-1 | T. cruzi beta-gal in NIH3T3, GalScreen luminescence, 90 h | inhibition, % at 2.09 µM | hit rate 21% among 5,600 | AID 651740, 2012;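 active means mean inhibition above about 95%, with at least 55% of replicates also reaching it, limit read from the data; inconclusive means meets just one of the two conditions; inactive means meets neither condition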;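 further: plate controls were neutral control median for no effect and positive control median for full effect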
# NIH3T3 tox: cytotoxicity in mouse NIH/3T3 fibroblasts, confirmation, cytotoxicity control for T. cruzi proliferation inhibitor project, cell-based, cherry-pick, single point; shares compounds with T cruzi growth-1; NIH/3T3 viability, CellTiter-Glo ATP luminescence, 90 h; cytotoxicity (signal decrease), % at 8.35 µM; hit rate 14% among 5,600;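 active means mean signal decrease across replicates above about 35% based on untreated-well scatter, with enough replicates individually passing, limit read from the data; inconclusive means no rule stated though some were filed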;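 further: 0% = median of neutral control wells and 100% = median of positive control wells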
# 3T3 cytotox 2: NIH/3T3 fibroblast cytotoxicity, confirmation, cytotoxicity control, cell-based, cherry-pick, single point, set 2; AID 651744, 2012; hit rate 56% among 5,600; inhibition, % at 24.9 µM; NIH/3T3 viability, CellTiter-Glo ATP luminescence, 90 h; shares compounds with T cruzi growth-1;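 active means mean loss of cell viability signal at or above a set limit, and enough replicates individually reaching it; inconclusive means meets only the mean limit or only the replicate share; inactive means meets neither condition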;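 further: 0% = median of neutral control wells and 100% = median of positive control wells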
# Numbers without * were called inactive; ? = inconclusive; nt = not tested or not shown; + = active, no number.
SMILES,IDH1 R132H inh,KDM4C inh,Pf Dd2 growth,T cruzi growth-1,T cruzi growth-2,T cruzi growth-3,NIH3T3 tox,3T3 cytotox 2
O=C(C[C@@H]1C[C@@H]2c3cc(NS(=O)(=O)c4ccc(F)cc4)ccc3O[C@@H]2[C@@H](CO)O1)NCc1ccc(-c2ccccc2)cc1,2,nt,-27,102*,88,92,39*,45*
COc1ccc(-c2ccc3c(c2)[C@@H]2[C@@H](CCN2S(=O)(=O)c2ccc(OC)cc2)[C@H](CO)N3)cc1,nt,1,-58,49,nt,nt,nt,nt
C[C@@H]1CN([C@H](C)CO)S(=O)(=O)c2ccc(C#CCN(C)C)cc2O[C@@H]1CN(C)C(=O)CC1CC1,-1,9,31,85,nt,nt,nt,nt
C[C@H](CO)N1C[C@H](C)[C@H](CN(C)C(=O)Nc2ccccc2)Oc2cc(C#Cc3ccccc3)ccc2S1(=O)=O,1,-1,-70,118*,107*,81,21,14
CCc1ccc(OCC(=O)Nc2ccccc2-c2nc3ccccc3s2)cc1,0,nt,nt,nt,nt,nt,nt,nt
COc1cccc(C#Cc2ccc3c(c2)O[C@@H](CN(C)S(=O)(=O)c2ccccc2F)[C@H](C)CN([C@@H](C)CO)S3(=O)=O)c1,1,-2,-72,123*,109*,98*,23,42*
CO[C@H](CN(C)S(=O)(=O)c1ccc(C)cc1)[C@H](C)CN([C@H](C)CO)S(=O)(=O)c1cccc(Cl)c1,-1,-3,-4,102*,103*,26,58*,84*
CC(C)CC#Cc1cnc2c(c1)C(=O)N([C@@H](C)CO)C[C@@H](C)[C@H](CN(C)C(=O)C1CCCCC1)O2,-2,0,-53,?,?,32,-10,81*
C[C@H](CO)N1C[C@H](C)[C@@H](CN(C)Cc2ccc(C(F)(F)F)cc2)OCCCC[C@H](C)Oc2ccc(NS(C)(=O)=O)cc2C1=O,0,0,-25,93*,109*,32,21,53*
C[C@H]1CN([C@@H](C)CO)S(=O)(=O)c2ccc(C3=CCCC3)cc2O[C@H]1CN(C)Cc1ccncc1,1,4,-34,105*,102*,92,19,31*
O=C(C[C@H]1CC[C@@H](NS(=O)(=O)c2ccc(F)cc2)[C@@H](CO)O1)N1CCc2ccccc2C1,0,-1,20,-10,nt,nt,nt,nt
OC[C@@H]1[C@H](c2ccc(C#Cc3ccccc3)cc2)[C@H]2CN(CC3CCOCC3)CCCCN12,nt,0,-54,117*,100*,88,23,105*
C[C@@H]1CN([C@H](C)CO)C(=O)c2cc(NC(=O)Nc3ccc(F)cc3)ccc2O[C@@H](C)CCCCO[C@@H]1CN(C)Cc1ccc2c(c1)OCO2,nt,-3,?,88,nt,nt,nt,nt
COc1ccc2c3c(n(C)c2c1)[C@H](CO)NCC31CN(CC2CCOCC2)C1,nt,-2,4,nt,nt,nt,nt,nt
CCc1cnc(N2[C@@H](C#N)[C@@H](c3ccc(C4=CCCCC4)cc3)[C@@H]2CO)s1,nt,0,2,100*,96*,91,?,60*
C[C@H](O)C#Cc1ccc2c(c1)O[C@H](CN(C)Cc1ccc(-c3ccccc3)cc1)[C@H](C)CN([C@H](C)CO)S2(=O)=O,nt,0,-27,99*,97*,97*,23,106*
C=CC[C@@]12C[C@@H](OC)C(=O)C(OC)=C1O[C@H](c1ccc3c(c1)OCO3)[C@H]2C,1,nt,nt,nt,nt,nt,nt,nt
COc1cc(O)c(Oc2cc(C)cc(O)c2C(=O)O)c(CO)c1,1,nt,nt,nt,nt,nt,nt,nt
CO[C@@H]1CN(C)C(=O)c2cc(NC(=O)c3cc(C)on3)ccc2OC[C@@H](C)N(S(=O)(=O)c2cccc(C)c2)C[C@H]1C,-1,-1,-50,68,nt,nt,nt,nt
Cc1cc(C(=O)Nc2cccc3c2O[C@H](CN(C)C)[C@@H](C)CN([C@@H](C)CO)C3=O)n(C)n1,nt,0,10,101*,10,24,-1,5
CCc1nc(N2[C@@H](C#N)[C@H](c3ccccc3-c3ccccc3F)[C@@H]2CO)sc1C,nt,-3,23,nt,nt,nt,nt,nt
C[C@@H]1CN([C@@H](C)CO)S(=O)(=O)c2ccc(C#Cc3ccccc3)cc2O[C@H]1CN(C)C(=O)CN(C)C,0,0,-67,102*,100*,60,7,103*
CCOc1ccc2[nH]c(C)c(CCC(C)=O)c(=O)c2c1,0,nt,nt,nt,nt,nt,nt,nt
CCC(=O)N1CC[C@H]2[C@H](CO)Nc3ccc(-c4ccc(C(=O)N(C)C)cc4)cc3[C@H]21,nt,-1,11,107*,104*,49,-22,-9
CCN(CC(=O)Nc1cc([N+](=O)[O-])ccc1C)S(=O)(=O)c1ccc(C)cc1,-1,nt,nt,nt,nt,nt,nt,nt
COc1cccc(C(=O)Nc2ccc3c(c2)C(=O)N(C)C[C@H](OC)[C@H](C)CN(CCc2ccccc2)[C@@H](C)CO3)c1,0,2,-58,?,nt,nt,nt,nt
CC(=O)C(C#N)C(=O)Nc1cc(Br)ccc1Br (stereo not drawn),0,nt,nt,nt,nt,nt,nt,nt
C/C=C/c1ccc2c(c1)O[C@H](CN(C)S(=O)(=O)c1ccccc1OC)[C@H](C)CN([C@@H](C)CO)S2(=O)=O,2,-2,nt,24,nt,nt,nt,nt
COc1ccc(CN2C[C@@H](C)[C@H](OC)CN(C)C(=O)c3cc(NC(=O)c4nc5ccccc5s4)ccc3OC[C@@H]2C)cc1,0,0,-71,nt,nt,nt,nt,nt
CN1CCN(C(=O)[C@H]2[C@H](CO)[C@H]3Cn4c(cccc4=O)[C@@H]2N3Cc2ccncc2)CC1,nt,1,nt,+,-17,-2,-3,-14
